Holding throughout (assay type): functional
In experiment [1] the test system is Mus musculus. The experiment in a line: Analgesic activity in Wistar Albino mouse at 10 mg/kg, po after 3 hrs by tail-flick technique. A digest of the protocol:
(§1)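 Tail-flick in Wistar albino mice (25–35 g, either sex, randomly selected), compound given orally as suspension in 1% carboxymethyl cellulose; six animals per group. Reaction time read before dosing and after dosing, cut-off 10 s. Percent analgesic activity = (T2 − T1)/(10 − T1) × 100, T1/T2 being pre/post reaction times; mean of n = 6, one-way ANOVA versus control.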

In experiment [2] the test system is Mus musculus. Briefly: Analgesic activity in Wistar Albino mouse at 20 mg/kg, po after 30 mins by tail-flick technique. A digest of the protocol:
as §1

Experiment [3] deals with Mus musculus. The experiment in a line: Analgesic activity in Wistar Albino mouse at 20 mg/kg, po after 1 hr by tail-flick technique. In outline: as §1
Experiment [4] deals with Mus musculus. Briefly: Analgesic activity in Wistar Albino mouse at 20 mg/kg, po after 2 hrs by tail-flick technique. A digest of the protocol: as §1
Experiment [5] deals with Mus musculus. Briefly: Analgesic activity in Wistar Albino mouse at 20 mg/kg, po after 3 hrs by tail-flick technique. A digest of the protocol:
as §1

Experiment [6] concerns Rattus norvegicus. Briefly: Anti-inflammatory activity against Carrageenan-induced paw oedema rat model at 10 mg/kg after 30 mins. A digest of the protocol: (§2)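 Rat carrageenan paw oedema; compound dosed orally as suspension in 1% carboxymethyl cellulose, six rats per group. Paw volume by mercury displacement plethysmography immediately before and at the stated time after carrageenan injection. Percent oedema inhibition computed from pre/post paw volumes of treated versus vehicle-control rats; one-way ANOVA versus control.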

In experiment [7] the test system is Rattus norvegicus. Briefly: Anti-inflammatory activity against Carrageenan-induced paw oedema rat model at 10 mg/kg after 1 hr. A digest of the protocol: as §2
For orientation: In the carrageenan paw model, swelling and tenderness develop within hours.

Experiment [8] deals with Rattus norvegicus. Briefly: Anti-inflammatory activity against Carrageenan-induced paw oedema rat model at 10 mg/kg after 2 hrs. In outline:
as §2

Experiment [9] concerns Rattus norvegicus. Briefly: Anti-inflammatory activity against Carrageenan-induced paw oedema rat model at 10 mg/kg after 3 hrs. In outline:
as §2

Experiment [10] has as its system Rattus norvegicus. Briefly: Anti-inflammatory activity against Carrageenan-induced paw oedema rat model at 20 mg/kg after 30 min. In outline: as §2
Experiment [11] relates to Rattus norvegicus. The experiment in a line: Anti-inflammatory activity against Carrageenan-induced paw oedema rat model at 20 mg/kg after 1 hr. In outline:
as §2

Experiment [12] deals with Rattus norvegicus. Briefly: Anti-inflammatory activity against Carrageenan-induced paw oedema rat model at 20 mg/kg after 2 hrs. In outline:
as §2

For experiment [13], the system named is Rattus norvegicus. The experiment in a line: Anti-inflammatory activity against Carrageenan-induced paw oedema rat model at 20 mg/kg after 3 hrs. In outline:
as §2

The test system of experiment [14] is Mus musculus. The experiment in a line: Analgesic activity in Wistar Albino mouse at 10 mg/kg, po after 30 mins by tail-flick technique. In outline:
as §1

The subject of experiment [15] is Mus musculus. The experiment in a line: Analgesic activity in Wistar Albino mouse at 10 mg/kg, po after 1 hr by tail-flick technique. A digest of the protocol:
as §1

Experiment [16] deals with Mus musculus. The experiment in a line: Analgesic activity in Wistar Albino mouse at 10 mg/kg, po after 2 hrs by tail-flick technique. In outline:
as §1

As for `O=c1c2ccccc2nc(N/N=C\c2ccccc2[N+](=O)[O-])n1-c1ccccc1`, the Activity came to 30% in experiment [1]; 42% in experiment [2]; 46% in [3]; 49% in experiment [4]; 39% in [5]; 27% in experiment [6]. Also, the Activity in experiment [7] stood at 29%; in [8] it was 34%; in experiment [9], 22%; in experiment [10], 32%; in [11], 33%; in [12], 36%. In addition, the Activity in experiment [13] amounted to 30%; in experiment [14], 35%; in [15] it was 36%; in experiment [16], 39%.

`Cc1ccc(/C=N\Nc2nc3ccccc3c(=O)n2-c2ccccc2)cc1`: the Activity in experiment [1] turned out to be 33%; in [2], 43%; in experiment [3] it was 47%; in experiment [4], 50%; in [5], 40%; in experiment [6], 28%. Moreover, the Activity in experiment [7] is reported as 33%; in experiment [8] it was 34%; in [9], 25%; in [10], 38%; in [11], 38%; in experiment [12], 43%. Also, the Activity in [13] is on record as 36%; in [14] it was 37%; in [15], 40%; in [16], 40%.

Consider `O=C(O)Cc1ccccc1Nc1c(Cl)cccc1Cl` [DICLOFENAC], for which the Activity in experiment [1] came to 33%; in [2], 46%; in [3] it was 55%; in experiment [4], 62%; in experiment [5], 39%; in [6], 32%. Moreover, the Activity was determined as 38% in experiment [7]; 39% in experiment [8]; 33% in [9]; 45% in [10]; 52% in [11]; 60% in [12]. Further, the Activity in experiment [13] stood at 42%; in [14], 37%; in [15], 43%; in experiment [16], 45%.

In the case of `Cc1ccccc1/C=N\Nc1nc2ccccc2c(=O)n1-c1ccccc1`, the Activity in [1] is listed as 33%; in experiment [2], 45%; in experiment [3], 46%; in experiment [4], 48%; in [5] it was 39%; in experiment [6] it was 30%. The Activity came to 32% in experiment [7]; 33% in experiment [8]; 28% in experiment [9]; 36% in [10]; 39% in experiment [11]; 42% in experiment [12]. Further, the Activity was determined as 30% in experiment [13], 35% in experiment [14], 39% in experiment [15] and 40% in [16].

The values above are taken from ChEMBL document CHEMBL1144538, “Synthesis and pharmacological evaluation of some 3-phenyl-2-substituted-3H-quinazolin-4-one as analgesic, anti-inflammatory agents” (2007).
